Laboratory results: ChEMBL document CHEMBL4513216, “Probing the Open Global Health Chemical Diversity Library for Multistage-Active Starting Points for Next-Generation Antimalarials” (ACS Infect Dis, 2020)

Assay: Toxicity liver stage against HepG2, at 10uM
Assay type: cell-based
Parameters: test concentration 10 uM, cell line HepG2-A16-CD81EGFP
Conditions: human, HepG2-A16-CD81EGFP cells; read-out: INHIBITION
Outline: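 Uninfected HepG2-A16-CD81EGFP cells, 3 × 10^3 per well, 1536-well, plated on prespotted compound at 10 μM final, parasite-free screening media added to match infected plates; puromycin 10 μM positive, DMSO 0.5% negative; run in parallel with 48 h PbLuc assay at 37 °C, 5% CO2; viability by CellTiter-Glo luminescence, normalized to controls.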

Compound | cytotoxicity at 10 µM
CC(C)OCCOCc1cccc(NC(=O)NCc2ccncc2)c1 | -12%
CCc1noc(C(C)N2CCN(c3ccc(C#N)cc3F)CC2)n1 (stereo not given) | -9.7%
COc1c(C2CCCN2C(=O)c2ccc(Cl)o2)c(C)nn1C (stereo not given) | -10.4%
CCN(CC)CC(=O)NCc1cccnc1-n1cnc2ccccc21 | 1.77%
CSCC(=O)NC1CC(=O)N(CCc2ccccc2)C1 (stereo not given) | -2.1%
CCc1nc(C)c([C@H]2CN(C)C[C@@H]2C(=O)Nc2cccc3cn[nH]c23)[nH]1 | -3.44%
Cc1cc(-c2ccc(C(C)N3CCCCC3)cc2)cnc1N (stereo not given) | -3.44%
COc1ccc(OCc2cc(C(=O)N3CCSCC3)n[nH]2)c(Cl)c1 | -7.51%
Cc1cc(C)c(C#N)c(N2CCC3(CCCN(CCO)C3=O)C2)n1 (stereo not given) | 0.854%
CCNc1nc(C)c(C(=O)N(C)Cc2nc(-c3ccncc3)no2)s1 | 1.41%
Cc1ccnc(NCCNC(=O)C2CC3(CCNCC3)CN2C)c1 (stereo not given) | 2.69%
C[C@@H]1CN(CCOc2ccc(Cl)cc2)CC[C@@]1(O)C1CCOCC1 | 19.4%
COC(=O)NCC(=O)N1CCC(Oc2cccc(C)c2)CC1 | -0.555%
CC(Oc1ccc(F)cc1F)C(=O)N1CCC2(CC1)CC(=O)N(C)C2 (stereo not given) | 1.63%
Cc1ccc(-c2nc(CN3CCOCS3(=O)=O)c(C)o2)cc1 | -0.724%
CCC(CO)N(Cc1cccnc1)Cc1ccc(-c2ccn[nH]2)s1 (stereo not given) | -1.55%
O=C(NC1CCCNC1)c1cc(COc2cccc(C(F)(F)F)c2)[nH]n1 (stereo not given) | -1.31%
Cc1[nH]c2c(C)ccc(C)c2c1CC(=O)NCCNc1cccnc1 | 0.393%
COCCN(Cc1cccs1)c1nc(CCN)nc2ccccc12 | 4.49%
COc1cccn(CC(=O)N2CCCC3(CCCCC3)C2)c1=O | -1.29%
CN(C)CC(C)(C)Cn1cnc(-c2ccccc2)c1-c1ccncc1 | 4.19%
O=C(C1CCC1)N1CCN(Cc2ccsc2)[C@H]2CS(=O)(=O)C[C@H]21 | -12%
CCC1CN(C(=O)c2ccc(Cl)cc2O)CCN1C(C)C (stereo not given) | -15.5%
Cc1ncsc1-c1nnc(C2CCN(CC3CCCCC3)CC2)o1 | 1.59%
Cc1c[nH]nc1C1CCCCN1C(=O)Cn1cc(Cl)cn1 (stereo not given) | 4.11%
Cc1ccn(CCC(=O)N2CCOC(c3nc(-c4cccs4)no3)C2)n1 (stereo not given) | 7.03%
CCOCC(O)CN1CCN(C(=O)c2cc(Cl)ccc2F)CC1 (stereo not given) | -6.54%
COc1cccc(CC(=O)N2CCC(NCc3c[nH]nc3C)CC2)c1 | -8.98%

Compound | cytotoxicity at 10 µM
NC(=O)c1cnn2c1NCC(CNCCOc1ccccc1)C2 (stereo not given) | -11.4%
Cc1csc(C2CCCN(C(=O)Cn3ccccc3=O)C2)n1 (stereo not given) | -5.68%
CC(C)Oc1ncccc1CNC(=O)Nc1ccccn1 | -9.41%
c1ccc(-n2cc(CN3CCCC3Cn3cccn3)nn2)cc1 (stereo not given) | 0.207%
Cc1ccc(OCC(=O)NC2CCN(S(C)(=O)=O)CC2)cc1 | -0.0552%
Cc1ccc(CNC(=O)NC(C)Cn2cccn2)cn1 (stereo not given) | -11.2%
COC1CCN(Cc2csc(C(C)C)n2)CC1 | 3.32%
Cc1cc(NC(=O)C(C)N2CCN(c3nc(C)cs3)CC2)on1 (stereo not given) | -0.71%
CN(Cc1cc(-c2ccccc2)no1)CC1CCCN1c1cccnn1 (stereo not given) | -9.09%
CN(Cc1cccnc1)CC1CCCN1c1cccnn1 (stereo not given) | 0.192%
FC(F)(F)c1nc(C2CCCNC2)no1 (stereo not given) | 5.25%
NCCc1cn(Cc2ccccn2)c2ccccc12 | 3.71%
Cc1ccc([C@]2(O)CC[C@H]3CN(Cc4ccccc4F)C[C@H]32)nc1 | -12.8%
CCN1CCn2c(C)cnc2C12CCN(C(=O)N(C)C)CC2 | 4.91%
CN1CC[C@@H]2[C@@H](CO[C@H]2CNC(=O)c2nccn2C)C1 | -113%
c1ccc(CN2CCCn3nnc(CNc4ncccn4)c3C2)nc1 | -3.29%
O=C(NC1CCCC1)c1ccc(C2CCCNC2)nc1 (stereo not given) | -13.7%
O=C(C[C@@H]1COC[C@H]2CN(Cc3ccc(F)cc3)C[C@@H]12)N1CCOCC1 | 7.75%
CCN1CCn2cc(CNC(=O)c3cnn(C)c3)nc2C1 | 8.88%
Fc1cccnc1OC[C@@]12CCO[C@@H]1CCN(CC1CCOCC1)C2 | -14.6%
Cc1nc(Cn2c3c(ccc2=O)CCN(CC2CCC2)CC3)cs1 | 5.1%
c1cncc(C2COC3(CCN(CC4CC4)CC3)C2)c1 (stereo not given) | -14.9%
CNC(=O)[C@@]12CCCN(c3ncccn3)[C@@H]1CN(C)C2 | 12.8%
CNC(=O)N1CC[C@H]2N(C)CC[C@@]2(C(=O)N2CCOCC2)CC1 | -2.72%
CCn1cc2c(n1)CN(S(=O)(=O)c1cn(C)cn1)CC2COC (stereo not given) | 5.41%
O=S(=O)(Cc1ccccc1)N1CCCn2cnc(CN3CCCC3)c2C1 | 3.3%
CCOC(=O)c1cnn(C2CCN(C(=O)CC(C)(C)C)CC2)c1N | 6.26%
